Screening results (PubChem BioAssay)
A selection: hits, their analogues and other compounds. The true share with any hit is near 2.5%.
HTRA1 inhibitor – inhibitors of human serine peptidase HTRA1. recombinant HTRA1, FP-rhodamine activity-based probe, fluorescence polarization. inhibition, % at 5.96 µM. 340,000 compounds, 0.5% hits; in the data active = inhibition above about 36%
Target sequence (Q92743 whole entry, looked up): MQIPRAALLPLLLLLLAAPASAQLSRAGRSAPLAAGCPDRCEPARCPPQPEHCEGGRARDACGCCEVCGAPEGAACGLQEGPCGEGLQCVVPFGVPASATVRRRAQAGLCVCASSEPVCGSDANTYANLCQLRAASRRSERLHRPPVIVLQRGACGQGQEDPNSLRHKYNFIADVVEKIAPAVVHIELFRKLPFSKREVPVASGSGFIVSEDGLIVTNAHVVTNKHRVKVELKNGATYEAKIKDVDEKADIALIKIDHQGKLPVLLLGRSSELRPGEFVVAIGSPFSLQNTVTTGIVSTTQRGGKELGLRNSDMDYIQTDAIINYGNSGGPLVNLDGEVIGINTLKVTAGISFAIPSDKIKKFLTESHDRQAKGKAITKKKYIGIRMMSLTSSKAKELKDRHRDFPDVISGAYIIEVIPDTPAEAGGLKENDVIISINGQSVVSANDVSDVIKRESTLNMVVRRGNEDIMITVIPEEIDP
rCAG RNA binder – r(CAG) repeat RNA binding; AID 651821; TO-PRO-1 dye displacement fluorescence; 370,000 compounds, 1.3% hits; inhibition, % at 3 µM;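 active = inhibition above the plate cutoff, the mean of all test compounds on that plate plus 3 SD, cut at about 35% in these data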;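 also: higher means more dye released from RNA so lower well fluorescence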
TCR CD3 inh – human TCR-CD3 binding inhibition. TAMRA-labeled TCR probe fluorescence, biochemical. inhibition, % at 9.4 µM. 360,000 compounds, 0.37% hits. AID 651800; in the data active = inhibition above about 19%;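 also: recombinant mutant TCR 2C K166C tagged with TAMRA read by polarization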
SIAE primary – inhibitors of human sialic acid acetylesterase SIAE | Q9HAT2 | inhibition, % at 9.66 µM | 370,000 compounds, 0.69% hits | SIAE FP-Rh probe binding, fluorescence polarization;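 active = inhibition above a cutoff: mean of compounds within the control limits plus 3 SD of those, cut at about 17% in these data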
ABHD4 inh – inhibits mouse alpha/beta hydrolase domain 4; inhibition, % at 8.92 µM; Q8VD66; 370,000 compounds, 0.54% hits; purified mABHD4, FP-Rh probe fluorescence polarization;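 active = inhibition exceeding the mean over every tested compound plus 3 SD, cut at about 30% in these data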
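Assay system: mABHD4 protein; medium: HEPES pH 7.0, NaCl, Pluronic buffer; dosing: 8.92 µM, single dose; schedule: 45 min + 60 min at 25 °C; signal: FP readout, ex 525 nm / em 598 nm; read-out: normalized percent inhibition of probe labeling; repeats: single replicate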
rCAG bind conf – r(CAG) RNA repeat binding, confirmation; shares compounds with rCAG RNA binder; inhibition, % at 3 µM; 4,300 compounds, 70% hits; TO-PRO-1 dye displacement fluorescence;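 active = inhibition above a per-plate cutoff, the mean inhibition of sample wells plus 3 SD, cut at about 35% in these data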;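 also: loss of TO-PRO-1 fluorescence as compound displaces dye from 1x1 AA loop RNA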
dCAG dye counter – disrupts DNA CAG TO-PRO-1 complex, flagging rCAG hits. d(CAG) DNA oligo TO-PRO-1 dye displacement, fluorescence. AID 652068. 4,300 compounds, 94% hits. shares compounds with rCAG RNA binder. inhibition, % at 3 µM;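 active = inhibition above its plate's cutoff, the mean test-well inhibition plus 3 SD, cut at about 4.8% in these data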;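 also: hits displace the dye from DNA and so lower well fluorescence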
dCAG dye DR – DNA CAG dye complex inhibition, dose response counter-screen. 250 compounds, 20% hits. DNA CAG/GTC duplex TO-PRO-1 dye displacement fluorescence. IC50, µM. shares compounds with rCAG RNA binder. AID 686960; in the data active = IC50 below about 10 µM
A number is an active result; i = inactive; nt = no result given.

SMILES | HTRA1 inhibitor | rCAG RNA binder | TCR CD3 inh | SIAE primary | ABHD4 inh | rCAG bind conf | dCAG dye counter | others
Cc1cc(NS(=O)(=O)c2ccc(NC(=O)CSc3nnc(-c4ccccn4)n3-c3ccccc3)cc2)nc(C)n1 | nt | i | nt | i | i | nt | nt
Cc1cc(NC(=S)N(Cc2ccc(Cl)cc2)Cc2ccc(C(=O)O)cc2)ccc1Cl | i | 69 | i | i | i | 83 | 47
O=S1(=O)c2c(NCc3ccco3)cccc2Oc2ccccc2CN1Cc1cn(Cc2cccc(F)c2)nn1 | nt | i | nt | i | i | nt | nt
Cc1nn(C)c(C)c1N1C(=O)c2cccc3c(Br)ccc(c23)C1=O | i | i | i | i | i | nt | nt
COc1ccc(N(CC(=O)N2CCCCCC2)S(=O)(=O)c2ccccc2[N+](=O)[O-])c(OC)c1 | i | i | i | i | i | nt | nt
NS(=O)(=O)c1cccc(Nc2nc3ccccc3nc2NS(=O)(=O)c2ccc(Cl)cc2)c1 | i | 90 | i | i | i | 89 | 68
Cc1ccc(N/N=C/c2ccc(N3CCOCC3)cc2)cc1C | i | i | i | i | i | nt | nt
CC(C)CC(C(=O)Nc1oc(-c2ccccc2)c(-c2ccccc2)c1C#N)N1C(=O)c2ccccc2C1=O (stereo unspecified) | i | 51 | i | i | i | 39 | 19
Cc1cccc(OCCCC(=O)Nc2ccc(S(=O)(=O)Nc3nccs3)cc2)c1C | i | 58.6 | i | i | i | 49.4 | 17.0
CCOc1cccc(NC(=O)/C(C#N)=C\c2cn(CC(=O)O)c3ccccc23)c1 | i | 56.5 | i | i | i | 55.9 | 17.9
Cc1cc(C)c(NC(=O)Nc2ccc3c(c2)OCO3)c(C)c1 | i | i | i | i | i | nt | nt
O=C(c1cc(Br)c(Br)s1)N1CCOCC1 | i | i | i | i | i | nt | nt
CNC(=O)C(=O)Nc1ccc(C)cc1C | i | i | i | i | i | nt | nt
Brc1ccccc1/C=N/Nc1ccc2ccccc2n1 | i | i | i | i | i | nt | nt
CCCOc1ccc(C(=O)N/N=C/c2ccc(-c3ccc(S(=O)(=O)Nc4ncccn4)cc3)o2)cc1 | i | 54 | i | i | i | 60 | 24
COc1ccc2nc(N3C(=O)C(O)=C(C(=O)c4ccco4)C3c3ccccc3OC)sc2c1 (stereo unspecified) | i | 39.4 | i | i | i | 56.9 | 21.0
N#Cc1c(N2C(=O)Nc3ccccc3N2O)sc2c1CCCCCC2 | i | 44.7 | i | i | i | i | 11.0
N#C/C(=N\Nc1ccc(S(=O)(=O)N2CCCCCC2)cc1)C(N)=S | i | 45.0 | i | i | i | 44.0 | 13.9
S=c1[nH]nc(-c2ccc(Cl)cc2)n1Cc1ccccc1 | i | i | i | i | i | nt | nt
O=C(CCN1C(=O)S/C(=C\c2ccccc2)C1=O)Nc1ccc(S(=O)(=O)Nc2nccs2)cc1 | i | 77 | i | i | i | 74 | 39
O=C(O)/C(=C\c1ccc(Cl)c([N+](=O)[O-])c1)c1ccc(S(=O)(=O)N2CCCCC2)s1 | i | 38.2 | i | i | i | 68.0 | 29.4
COc1cc(/C=C(/C#N)C(=O)Nc2ccccc2)c(Br)cc1OCc1ccc(C(=O)O)cc1 | i | 46.1 | i | i | i | 72.7 | 35.2
COc1cc(CC(=O)OCC(=O)NC2CCCCC2C)cc(OC)c1OC (stereo unspecified) | i | i | i | i | i | nt | nt
O=C(O)c1cccc2c1C(=O)c1ccc(-c3ccc(OC(F)(F)F)cc3)cc1S2(=O)=O | i | 69 | i | i | i | 60 | 16
COc1ccc(Sc2ccc(NC(=O)c3ccccc3Cl)cc2C#N)cc1 | i | i | i | i | i | nt | nt
SMILES | HTRA1 inhibitor | rCAG RNA binder | TCR CD3 inh | SIAE primary | ABHD4 inh | rCAG bind conf | dCAG dye counter | others
COc1ccc(Oc2ccc(/C=C/C(=O)c3ccc(O)cc3)cc2[N+](=O)[O-])cc1 | i | 36.5 | i | i | i | i | 10.7
NNc1ccc(Cl)c(C(=O)O)c1 | i | i | i | i | i | nt | nt
Cc1cc(C)cc(N(CC(=O)Nc2ccc(C(F)(F)F)cc2)S(=O)(=O)c2c(C)[nH]c(=O)[nH]c2=O)c1 | i | 49.2 | i | i | i | 51.7 | 16.4
NNC(=O)c1cc2ccccc2cc1NS(=O)(=O)c1ccccc1 | i | 54 | i | i | i | i | 5.0
O=[N+]([O-])c1ccc(N/N=C/c2cccnc2)cc1 | i | i | i | i | i | nt | nt
Oc1cccc(/C=N/Nc2cccc3cccnc23)c1 | i | i | i | i | i | nt | nt
COc1ccc2oc(C(=O)OC(C)C(=O)N3CCC(C)CC3)c(C)c2c1 (stereo unspecified) | i | i | i | i | i | nt | nt
Cc1ccc(C2c3[nH]c4ccccc4c3C[C@H]3C(=O)N(c4ccccc4C(=O)N4CCC[C@H]4C(=O)O)C(=O)N23)cc1 (stereo partly specified) | i | 39 | i | i | i | 57 | 18
O=C(O)c1ccc(COc2ccccc2/C=C2\NC(=O)N(Cc3ccccc3)C2=O)cc1 | i | 42.7 | i | i | i | 45.6 | 10.6
C=CCSc1nnc(NC(=O)c2cccc(S(=O)(=O)N(C)c3ccccc3)c2)s1 | i | 47.8 | i | i | i | 44.3 | 14.1
O=C(c1cccs1)N1CCN=C1SCc1ccc(F)cc1 | i | i | i | i | i | nt | nt
O=C1CC(=O)N(C2CCCCC2)C(=O)N1c1ccccc1S(=O)(=O)Oc1ccccc1 | nt | 58.8 | i | i | i | i | 8.0
COc1ccc(C2SCCN2C(=S)Nc2ccc(Cl)cc2)cc1 (stereo unspecified) | i | i | i | i | i | nt | nt
O=C(O)/C(=C\c1cccc(C(F)(F)F)c1)c1ccc(S(=O)(=O)N2CCCC2)s1 | i | 36.3 | i | i | i | i | 5.5
Cc1noc(NS(=O)(=O)c2ccc(NC(=O)COc3ccc(C#N)cc3)cc2)c1C | i | i | i | i | i | nt | nt
COc1ccc(S(=O)(=O)NNC(=O)c2cc3cc4ccccc4nc3s2)cc1 | i | 35 | i | i | i | i | 6.4
O=C1N=c2ccccc2=C1c1sc(NS(=O)(=O)c2ccccc2)nc1O | i | 41.3 | i | i | i | i | 6.0
COc1cc(CCc2ccccc2)c(C(=O)O)c(O)c1CC=C(C)C | i | 79 | i | i | i | 77 | 41
